According to ChEMBL document CHEMBL1156610, “Synthesis, biological evaluation, and molecular modeling studies of methylene imidazole substituted biaryls as inhibitors of human 17alpha-hydroxylase-17,20-lyase (CYP17)--part II: Core rigidification and influence of substituents at the methylene bridge” (Bioorg Med Chem, 2008):

Tests used:
[1] = biological target: T1, Steroid 17-alpha-hydroxylase/17,20 lyase (Homo sapiens, UniProt P05093); assay: Inhibition of human CYP17 expressed in Escherichia coli coexpressed with cytochrome P450 reductase
T1 sequence (P05093 whole entry): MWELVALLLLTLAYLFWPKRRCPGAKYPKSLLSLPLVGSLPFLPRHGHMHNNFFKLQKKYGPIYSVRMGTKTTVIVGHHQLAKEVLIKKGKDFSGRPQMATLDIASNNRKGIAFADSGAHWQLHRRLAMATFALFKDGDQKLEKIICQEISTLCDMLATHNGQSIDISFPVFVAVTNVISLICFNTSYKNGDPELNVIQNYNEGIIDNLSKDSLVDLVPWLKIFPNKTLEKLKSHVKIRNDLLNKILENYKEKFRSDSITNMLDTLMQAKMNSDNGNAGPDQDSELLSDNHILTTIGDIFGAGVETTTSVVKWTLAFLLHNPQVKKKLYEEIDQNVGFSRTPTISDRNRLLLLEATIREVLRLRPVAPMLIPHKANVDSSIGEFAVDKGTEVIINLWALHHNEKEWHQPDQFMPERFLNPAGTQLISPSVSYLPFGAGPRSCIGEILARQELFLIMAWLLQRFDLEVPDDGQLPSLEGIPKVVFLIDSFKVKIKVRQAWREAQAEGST
In short: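 Enzyme source: 50,000g sediment from homogenized E. coli coexpressing human CYP17 and cytochrome P450 reductase. Substrate progesterone (25 µM as printed), NADPH cofactor.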

CYP3A4 = CYP3A4 (Homo sapiens, UniProt P08684); assay: Inhibition of hepatic CYP3A4 expressed in insect microsomes at 1 uM; assay type: ADME, Microsome
Chain of CYP3A4 (P08684 whole entry): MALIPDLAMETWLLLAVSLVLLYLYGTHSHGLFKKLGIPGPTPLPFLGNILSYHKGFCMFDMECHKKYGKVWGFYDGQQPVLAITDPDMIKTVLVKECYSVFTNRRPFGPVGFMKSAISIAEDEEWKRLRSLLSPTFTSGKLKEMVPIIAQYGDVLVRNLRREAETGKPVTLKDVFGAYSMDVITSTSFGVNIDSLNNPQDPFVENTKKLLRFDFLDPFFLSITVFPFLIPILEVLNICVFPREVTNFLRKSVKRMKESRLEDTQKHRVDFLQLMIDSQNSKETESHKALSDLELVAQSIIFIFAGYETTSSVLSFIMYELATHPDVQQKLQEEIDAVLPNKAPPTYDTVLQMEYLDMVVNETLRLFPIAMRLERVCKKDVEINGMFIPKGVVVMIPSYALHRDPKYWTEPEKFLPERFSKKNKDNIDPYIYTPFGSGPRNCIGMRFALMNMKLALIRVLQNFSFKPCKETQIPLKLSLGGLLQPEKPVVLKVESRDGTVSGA
In short: (§1)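 Recombinant human enzymes from baculovirus-infected insect cell microsomes, run per supplier protocol. Test concentration 1 µM; values are means of at least three independent tests, standard deviations under 5%.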

CYP1A2 = biological target: T2, CYP1A2 (Homo sapiens, UniProt P05177); assay: Inhibition of hepatic CYP1A2 expressed in insect microsomes at 1 uM; assay type: ADME, Microsome; in short: as §1
T2 sequence (P05177 whole entry): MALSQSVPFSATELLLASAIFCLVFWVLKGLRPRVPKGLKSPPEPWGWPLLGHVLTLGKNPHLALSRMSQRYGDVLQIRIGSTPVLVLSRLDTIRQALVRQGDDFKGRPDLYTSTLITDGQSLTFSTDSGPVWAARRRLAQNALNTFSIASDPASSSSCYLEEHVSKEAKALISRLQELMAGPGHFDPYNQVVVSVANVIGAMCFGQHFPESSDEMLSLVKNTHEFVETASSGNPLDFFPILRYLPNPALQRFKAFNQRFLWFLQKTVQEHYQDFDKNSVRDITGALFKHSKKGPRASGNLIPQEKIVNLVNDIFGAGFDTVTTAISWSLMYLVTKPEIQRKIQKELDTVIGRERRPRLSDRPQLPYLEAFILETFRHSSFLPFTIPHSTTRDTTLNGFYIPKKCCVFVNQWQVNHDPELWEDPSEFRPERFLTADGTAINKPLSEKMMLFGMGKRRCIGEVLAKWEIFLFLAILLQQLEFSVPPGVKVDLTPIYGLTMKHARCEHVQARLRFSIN

CYP2D6 = CYP2D6 (Homo sapiens, UniProt P10635); assay: Inhibition of hepatic CYP2D6 expressed in insect microsomes at 1 uM; assay type: ADME, Microsome; in short: as §1
Chain of CYP2D6 (P10635 whole entry): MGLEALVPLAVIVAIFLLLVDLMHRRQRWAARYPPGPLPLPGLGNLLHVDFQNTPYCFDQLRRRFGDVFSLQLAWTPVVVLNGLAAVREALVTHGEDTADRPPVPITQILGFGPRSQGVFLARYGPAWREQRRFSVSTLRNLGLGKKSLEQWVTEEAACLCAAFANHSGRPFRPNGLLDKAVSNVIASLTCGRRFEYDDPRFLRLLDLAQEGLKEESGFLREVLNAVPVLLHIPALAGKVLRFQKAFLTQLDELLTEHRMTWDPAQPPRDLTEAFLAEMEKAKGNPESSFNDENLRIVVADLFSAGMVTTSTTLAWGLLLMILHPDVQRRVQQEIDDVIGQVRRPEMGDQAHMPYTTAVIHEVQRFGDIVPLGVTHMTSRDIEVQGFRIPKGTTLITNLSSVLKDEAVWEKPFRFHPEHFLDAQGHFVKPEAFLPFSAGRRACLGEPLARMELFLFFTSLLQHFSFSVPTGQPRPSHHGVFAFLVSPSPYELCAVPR

CYP2B6 = biological target: T3, CYP2B6 (Homo sapiens, UniProt P20813); assay: Inhibition of hepatic CYP2B6 expressed in insect microsomes at 1 uM; assay type: ADME, Microsome; in short: as §1
T3 sequence (P20813 whole entry): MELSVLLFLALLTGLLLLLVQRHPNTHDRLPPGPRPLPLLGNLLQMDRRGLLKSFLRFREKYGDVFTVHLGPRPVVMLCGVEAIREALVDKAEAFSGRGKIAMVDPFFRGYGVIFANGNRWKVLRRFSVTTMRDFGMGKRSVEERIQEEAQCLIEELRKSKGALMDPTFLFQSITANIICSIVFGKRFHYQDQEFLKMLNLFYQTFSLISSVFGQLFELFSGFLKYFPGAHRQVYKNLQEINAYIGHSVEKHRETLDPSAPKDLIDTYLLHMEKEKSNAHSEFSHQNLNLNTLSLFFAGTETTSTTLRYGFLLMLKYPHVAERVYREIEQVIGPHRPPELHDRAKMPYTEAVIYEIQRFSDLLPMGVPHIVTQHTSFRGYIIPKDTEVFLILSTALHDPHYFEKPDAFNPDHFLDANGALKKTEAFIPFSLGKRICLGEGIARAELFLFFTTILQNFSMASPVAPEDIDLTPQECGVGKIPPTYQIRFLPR

Row | Compound | IC50 [1] [nM] | also measured
1 | CCC(c1ccc(-c2ccc(C#N)cc2)cc1)n1ccnc1 (stereo unspecified) | > 5000 | –
2 | C=CC(c1ccc(-c2ccccc2)cc1)n1ccnc1 (stereo unspecified) | 1400 | –
3 | CCCC(c1ccc(-c2ccccc2)cc1)n1ccnc1 (stereo unspecified) | 580 | –
4 | CCc1ccc(-c2ccc(C(CC)n3ccnc3)cc2)cc1 (stereo unspecified) | 2000 | –
5 | CCC(c1ccc(-c2ccc(N(CC)CC)cc2)cc1)n1ccnc1 (stereo unspecified) | > 5000 | –
6 | CC(C)(C)C(c1ccc(-c2ccccc2)cc1)n1ccnc1 (stereo unspecified) | 460 | –
7 | c1ccc(-c2ccc(C(c3ccc(-c4ccccc4)cc3)n3ccnc3)cc2)cc1 | 2300 | –
8 | CCC(c1ccc(-c2ccc(SC)cc2)cc1)n1ccnc1 (stereo unspecified) | 3100 | –
9 | CCC(c1ccc(-c2ccc(C)cc2)cc1)n1ccnc1 (stereo unspecified) | > 5000 | –
10 | Fc1ccc(-c2ccc(C(CCCl)n3ccnc3)cc2)cc1 (stereo unspecified) | 756 | inhibition at 1 µM (CYP2D6): 32%; inhibition at 1 µM (CYP3A4): 86%; inhibition at 1 µM (CYP1A2): 96%; inhibition at 1 µM (CYP2B6): 34%
11 | C=CC(c1ccc(-c2ccc(F)cc2)cc1)n1ccnc1 (stereo unspecified) | > 5000 | –

Second part, led by results:

Row | IC50 [1] [nM] | Compound | also measured
12 | 1100 | CC(c1ccc(-c2ccc(F)cc2)cc1)n1ccnc1 (stereo unspecified) | –
13 | 118 | CC(c1ccc2c(c1)[nH]c1cc(F)ccc12)n1ccnc1 (stereo unspecified) | inhibition at 1 µM (CYP3A4): 75%
14 | 310 | CC(C)C(c1ccc(-c2ccccc2)cc1)n1ccnc1 (stereo unspecified) | –
15 | 910 | CC(c1ccc(-c2ccccc2)cc1)n1ccnc1 (stereo unspecified) | –
16 | 450 | CCC(c1ccc(-c2ccccc2)cc1)n1ccnc1 (stereo unspecified) | –
17 | 2100 | CC(C)CC(c1ccc(-c2ccccc2)cc1)n1ccnc1 (stereo unspecified) | –
18 | 300 | CCCCC(c1ccc(-c2ccccc2)cc1)n1ccnc1 (stereo unspecified) | –
19 | 282 | CC(c1ccc2c(c1)[nH]c1ccccc12)n1ccnc1 (stereo unspecified) | inhibition at 1 µM (CYP3A4): 88%; inhibition at 1 µM (CYP1A2): 99%
